The values below come from ChEMBL document CHEMBL1800034, “A synthetic 7,8-dihydroxyflavone derivative promotes neurogenesis and exhibits potent antidepressant effect” (J Med Chem, 2010).

Each structure is given as a SMILES string. Activity calls are given as the source filed them. No cut-off for these calls is given here.

A short description of data set [1]: Cytotoxicity at E17 rat primary cortical neurons assessed as cell death at 5 uM by LDH assay. Format: cell-based. Particulars: cerebral cortex neuron.
The test system of data set [2] is Mus musculus. Put plainly: Toxicity in C57BL/6J mouse assessed as pathological changes in testis at 5 mg/kg, po for 3 weeks. Format: organism-based. More on the design: dose 5 mg/kg, route oral. The following applies: in vivo, 504 h. The method in brief: (§1)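 Mice were dosed orally at 5 mg/kg for 3 weeks, with saline-treated controls. Major organs were examined for pathological changes, and a complete blood count was done.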

The subject of data set [3] is Mus musculus. Put plainly: Toxicity in C57BL/6J mouse assessed as pathological changes in liver at 5 mg/kg, po for 3 weeks. The following applies: in vivo, 504 h. More on the design: dose 5 mg/kg, route oral. Format: organism-based. Summed up:
as §1

In data set [4] the target is BDNF/NT-3 growth factors receptor (Rattus norvegicus) (UniProt Q63604). Put plainly: Agonist activity at TrkB in E17 rat primary cortical neurons at 500 nM after 5 mins by immunoblotting. Format: functional, cell-based. Particulars: Cerebral cortex neuron. The method in brief:
(§2)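 Rat primary cortical neurons were exposed to 500 nM compound for various times between 5 and 180 min. Lysates were immunoblotted for TrkB, Akt and MAPK phosphorylation.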
On the technique in general: A western blot detects proteins with antibodies after separation by electrophoresis.

Data set [5] has the same target. The data set can be described thus: Agonist activity at TrkB in E17 rat primary rat cortical neurons assessed as AKT phosphorylation at Ser 473 at 100 nM after 15 mins by titration assay. Format: functional. The method in brief:
(§3)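 Primary cortical neurons were incubated with graded concentrations, starting at 10 nM, for 15 min. Phospho-Akt Ser473 was measured by sandwich ELISA on 20 µg of lysate. Data come from 2 replicated experiment sets, given as mean ± SEM. Comparisons used one-way ANOVA against control and Student's t-test between compounds.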

Data set [6] has the same target. The data set can be described thus: Agonist activity at TrkB in E16 rat embryonic cortical neurons assessed as inhibition of glutamate-induced caspase 3 activation at 10 nM after 30 mins followed by 16 hrs of 50 uM glutamate-challenge by ELISA. Type of data set: functional. Summed up: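 Cortical neurons from E16 rat embryos were pretreated with the indicated compound concentrations for 30 min. They were then challenged with 50 µM glutamate for 16 h. Active caspase-3 in the lysates was measured by ELISA.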

Data set [7] deals with Mus musculus. Put plainly: Antidepressant activity in TrkB F616A knock in mouse assessed as reduction of immobility time at 5 mg/kg, po administered for 21 days by forced swim test assay in presence of TrkB F616A inhibitor 1NMPP1. Type of data set: functional, organism-based. Also on record: dose 5 mg/kg.
In data set [8] the target is BDNF/NT-3 growth factors receptor (Rattus norvegicus) (UniProt Q63604). The data set can be described thus: Agonist activity at TrkB in E17 rat primary cortical neurons at 500 nM after 30 to 180 mins by immunoblotting. Format: functional, cell-based. The following applies: Cerebral cortex neuron. Summed up: as §2
Data set [9] has the same target. The data set can be described thus: Agonist activity at TrkB in E17 rat primary rat cortical neurons assessed as AKT phosphorylation at Ser 473 after 15 mins by titration assay. Format: functional. Summed up: as §3
A further data set concerns HEK293. The data set can be described thus: Cytotoxicity against human HEK293 cells assessed as cell death at 50 to 50000 nM after 24 hrs by LDH assay. Type of data set: cell-based. Particulars: hek293, 24 h, 50 µM.
The test system of data set [10] is Mus musculus. Put plainly: Toxicity in C57BL/6J mouse assessed as pathological changes in intestine at 5 mg/kg, po for 3 weeks. Format: organism-based. More on the design: dose 5 mg/kg, route oral. The following applies: in vivo, 504 h. Summed up: as §1
In data set [11] the test system is Mus musculus. The data set can be described thus: Agonist activity at TrkB in C57BL/6J mouse brain lysate assessed as TrkB phosphorylation at Y817 at 5 mg/kg, po administered for 21 days by immunoblotting. Type of data set: functional, organism-based. Also on record: dose 5 mg/kg. Summed up:
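Adult male C57BL/6J mice, 8 per group, dosed orally by gavage once daily for 21 days; saline was the vehicle. Brain lysates were immunoblotted with anti-p-TrkA 794 and anti-p-TrkB 817.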

Chain of BDNF/NT-3 growth factors receptor (Rattus norvegicus) (Q63604 whole entry): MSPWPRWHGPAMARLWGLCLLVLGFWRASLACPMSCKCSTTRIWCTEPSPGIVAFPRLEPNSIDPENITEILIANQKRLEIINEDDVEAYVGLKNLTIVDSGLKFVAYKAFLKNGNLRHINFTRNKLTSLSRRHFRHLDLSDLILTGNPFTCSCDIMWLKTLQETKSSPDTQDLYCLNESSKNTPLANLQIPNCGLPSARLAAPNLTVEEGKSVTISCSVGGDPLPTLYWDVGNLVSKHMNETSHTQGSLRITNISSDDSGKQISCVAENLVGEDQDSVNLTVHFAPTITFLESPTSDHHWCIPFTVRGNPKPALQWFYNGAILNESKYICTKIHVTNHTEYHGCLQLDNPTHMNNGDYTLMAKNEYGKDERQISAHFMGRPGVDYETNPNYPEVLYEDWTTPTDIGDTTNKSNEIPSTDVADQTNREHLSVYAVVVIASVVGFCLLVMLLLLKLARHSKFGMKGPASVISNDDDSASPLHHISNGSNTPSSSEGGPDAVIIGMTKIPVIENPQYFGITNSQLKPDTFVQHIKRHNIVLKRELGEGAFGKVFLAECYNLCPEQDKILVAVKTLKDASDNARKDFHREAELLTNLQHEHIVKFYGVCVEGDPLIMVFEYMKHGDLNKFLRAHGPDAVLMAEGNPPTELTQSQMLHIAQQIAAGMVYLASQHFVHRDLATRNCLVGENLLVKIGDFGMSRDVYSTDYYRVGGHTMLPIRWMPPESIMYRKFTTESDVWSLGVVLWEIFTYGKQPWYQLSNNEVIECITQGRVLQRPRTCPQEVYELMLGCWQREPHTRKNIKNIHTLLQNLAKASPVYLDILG

Regarding `CN(C)c1ccc(-c2cc(=O)c3ccc(O)c(O)c3o2)cc1`, the Activity entry in data set [1] was “Non-toxic”; in the data set with Mus musculus [2] it was “Non-toxic”; in the data set on Mus musculus [3] it was “Non-toxic”; in data set [9], “Dose-dependent effect”; with HEK293, “Non-toxic”; in the data set on Mus musculus [10], “Non-toxic”. For the same compound, the outcome (in data set [4]; in data set [5]; in the data set on Mus musculus [11]) was Active. Besides, the inhibition result in data set [6] is “Active”. The result (with Mus musculus [7]; in data set [8]) was inactive.
